Source: PubChem (Sanford-Burnham Center for Chemical Genomics)
Compounds with a hit are over-represented: about 1.1% of the library has one in this group of screens.
Diaph inh CS: inhibits diaphorase or chemically oxidizes, flagging diaphorase assay artifacts. diaphorase resazurin-to-resorufin fluorescence, NADH, 16 min; bacterial (C. kluyveri) enzyme, not human. inhibition, % at 20 µM. actives 0.69% (n = 190,000). AID 1217;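 active means primary screen inhibition at 20 µM above a set limit, cut at about 50% in these data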
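System: Bacterial diaphorase enzyme (C. kluyveri) | Incubation: 16-min room-temperature incubation before reading | Benchmarks: No-NADH positive control and DMSO neutral control | Measured by: Resorufin fluorescence 544/590 nm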
PMI act satM6P: PMI (human) activation, high substrate. P34949. coupled PMI enzyme assay, resazurin fluorescence, 20 min; hits give high values; 1 = untreated enzyme, 0 = substrate-free blank. activation factor at 20 µM. actives 0.34% (n = 190,000);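 active means activation factor of 2 or more at 20 µM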
Target sequence (P34949 whole entry, looked up): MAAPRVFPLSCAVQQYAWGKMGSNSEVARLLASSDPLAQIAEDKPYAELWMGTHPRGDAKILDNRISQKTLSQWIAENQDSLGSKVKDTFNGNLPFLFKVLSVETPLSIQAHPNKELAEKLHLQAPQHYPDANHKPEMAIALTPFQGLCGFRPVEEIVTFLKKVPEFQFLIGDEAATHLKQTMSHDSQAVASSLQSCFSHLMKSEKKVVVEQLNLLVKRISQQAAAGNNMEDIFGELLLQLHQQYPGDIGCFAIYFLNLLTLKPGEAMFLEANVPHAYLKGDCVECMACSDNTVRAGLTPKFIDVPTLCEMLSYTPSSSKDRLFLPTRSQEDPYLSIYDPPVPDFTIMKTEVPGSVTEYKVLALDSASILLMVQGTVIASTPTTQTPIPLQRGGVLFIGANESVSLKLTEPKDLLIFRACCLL
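Technique: Diaphorase-driven resazurin-to-resorufin fluorescence, excitation 544, emission 590 nm | Assay system: Human PMI in coupled enzyme assay | Times: Enzyme reaction with compound 20 min at room temperature | Medium: HEPES-buffered pH 7.4 with magnesium and detergent | Reagent: Mannose-6-phosphate 1.0 mM (near-saturating) plus 0.22 mM NADP+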
PMI act: phosphomannose isomerase (human) activation. P34949. purified human PMI, coupled resazurin fluorescence, 20 min; hits give high values; 1 = vehicle control, 0 substrate-free wells. activation factor at 20 µM. actives 0.005% (n = 190,000);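 active means activation factor of 2 or more at 20 µM, relative to plate controls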
G6PDH counter: inhibits Leuconostoc G6PDH, flagging false hits in G6PDH-based assays; Purified L. mesenteroides G6PDH, diaphorase/resazurin coupled fluorescence, 45 min; inhibition, % at 5 µM; actives 0.12% (n = 200,000); AID 1020; in the data active means inhibition above about 50%
Diaphorase act: counter-screen for diaphorase-based assays: diaphorase activators and chemical reducers; Diaphorase/resazurin coupled assay, resorufin fluorescence, 16 min; hits give high values; 1 = vehicle wells, 0 = NADH-free wells; activation factor at 20 µM; actives 0.005% (n = 190,000);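 active means diaphorase activity raised at least twofold by the compound at 20 µM; inactive means activation factor below 2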
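Material: Purified diaphorase enzyme from Clostridium kluyveri | Buffer or medium: 50 mM HEPES pH 7.4 with 4.542 mM MgCl2, 0.005% Tween 20 | Times: 16 min enzyme reaction, ambient temperature | Signal: Red resorufin fluorescence at 544/590 nm excitation/emission | Measure: Increased resorufin signal from activators or reducing compounds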
Of the large screens only hits and unclear results are named; the others gave an inactive call.

O=C(CS(=O)(=O)c1ccc(Cl)cc1)NCCS(=O)(=O)c1ccc(Cl)cc1	none
Cc1ccc(-n2c(=O)[nH]c3c(oc4ccccc43)c2=O)cc1	none
CCN(C(=O)c1c(C)cc(=O)oc1C)c1ccc2c(c1)OCO2	none
O=C(CCl)Nc1nc(-c2ccco2)c(-c2ccco2)s1	Diaph inh CS 65
O=C1c2ccccc2C(O)(Cc2ccccc2)N1CCCN1CCOCC1 (stereo unspecified)	none
CCOC(=O)C1=C(O)/C(=C\c2ccc(CNS(=O)(=O)c3ccc(Br)cc3)o2)N=C1C	Diaph inh CS 52
Cc1ccc(-c2nc3c(c(=O)c4ccccc4n3C)c(=O)n2-c2ccccc2)cc1	Diaph inh CS 53
C#Cc1ccc([C@@H]2C=C(C(=O)N3CCN(Cc4ccc5c(c4)OCO5)CC3)O[C@H](OCCCCO)C2)cc1	Diaph inh CS 53
Cc1ccc(NC(=S)Nc2cccc3cnccc23)cc1	none
CCOC(=O)N1CCC(=NNS(=O)(=O)c2cccc([N+](=O)[O-])c2)CC1	PMI act satM6P 2.1
COc1cc(CN2CCN(Cc3ccc(SC)cc3)CC2)cc(OC)c1O	G6PDH counter 58
Cc1cccc(C=Nc2ccc3c(c2)oc2ccccc23)c1O	none
COc1ccc(N(CCC#N)C(=O)/C(C#N)=C/c2cccs2)cc1	none
CCCSc1nc2cc(C)c(C)cc2n1CC(C)O (stereo unspecified)	PMI act satM6P 2.3
O=C(COC(=O)/C=C/c1ccccc1[N+](=O)[O-])NCC(F)(F)F	none
CC(=O)NC1=C(N(C)C2CCS(=O)(=O)C2)C(=O)c2ccccc2C1=O (stereo unspecified)	Diaph inh CS 62
O=C(CC1Sc2ccccc2NC1=O)NCc1ccc(Cl)cc1 (stereo unspecified)	none
O=C1CCNc2cc3ccccc3cc21	Diaph inh CS 66, G6PDH counter 58
O=S(=O)(NCc1cccc(C(F)(F)F)c1)NCc1ccccc1F	none
CCSC1=N/C(=C\c2ccc(C(=O)O)cc2)C(=O)S1	none
CC1=CC(=O)C=C(C)C1=NOc1ccccc1[N+](=O)[O-]	none
CCOC(=O)N1CCN(S(=O)(=O)c2cc([N+](=O)[O-])ccc2C)CC1	none
NC1=CC(=O)c2cccc3cccc1c23	Diaph inh CS 63
COc1ccc(C(=O)CSc2n[nH]c(-c3ccco3)n2)cc1	none
N#CC1=C(N)Oc2n[nH]c(-c3cccs3)c2C1c1ccncc1 (stereo unspecified)	none
CCCn1c(CNc2ccccc2O)nc2ccccc21	G6PDH counter 62
CN(C)C(=O)c1cn(-c2ccccc2)nc1-c1cc2ccccc2o1	PMI act satM6P 2.5
CCOC(=O)C(=O)Nc1ccccc1C(N)=O	none
Nn1cnnc1N/N=C/c1cc(Br)cc(Br)c1O	Diaph inh CS 50
Cc1ccccc1NC(=O)c1sc2nc3c(c(-c4ccco4)c2c1N)CCC3	Diaph inh CS 53
CN=c1scc(-c2ccccc2F)n1/N=C/c1ccc(O)c(O)c1O	Diaph inh CS 68
Cc1ccc(N/N=C(\C#N)C(N)=S)cc1C	PMI act satM6P 2.1
CCN(Cc1ccncc1)C(=O)CSc1ccc2ccccc2c1	none
CCCNC(=O)c1csc2c1CCCCC2	none
CC(C)N=c1scc(-c2cccs2)n1/N=C/c1ccc(O)c(O)c1O	Diaph inh CS 66
COc1ccc(C2CC(=O)N3CN(c4ccc(C)c(Cl)c4)CSC3=C2C#N)cc1 (stereo unspecified)	Diaph inh CS 50
CCc1ccc(C2C(C#N)=C(N)SC(N)=C2C#N)s1	none
COc1ccc(CCN2C(=O)C3C(C2=O)C2C=CC3C23CC3)cc1OC (stereo unspecified)	none
Cc1ccc(-c2nc(NC(=O)CSc3cc(C)c4ccccc4n3)ns2)cc1	Diaph inh CS 66
O=C(CSc1n[nH]c(-c2ccccc2)n1)c1ccc(O)c(O)c1	Diaph inh CS 71
Cc1ccc(-n2c(O)c(C=NC3CCS(=O)(=O)C3)c3ccccc3c2=O)cc1C (stereo unspecified)	none
Cc1ccc(-c2csc3nc[nH]c(=S)c23)cc1	Diaph inh CS 70
O=C1c2c(O)cc(O)cc2O[C@H](c2ccc(O)c(O)c2)[C@@H]1O	Diaph inh CS 54
CNc1ccc(Br)cc(C(=O)/C=C/c2cccc(OC)c2OC)c1=O	Diaph inh CS 59
Cc1cc(C)n(CCNC(=O)CC2C(=O)NCCN2CC2CCCCC2)n1 (stereo unspecified)	none (no result: Diaph inh CS, PMI act satM6P, PMI act, Diaphorase act)
O=[N+]([O-])c1c(NCCCO)cc(Sc2nc3ccccc3s2)c2nonc12	Diaph inh CS 71, G6PDH counter 51
Cc1cc(-c2csc3nc[nH]c(=S)c23)cc(C)c1C	Diaph inh CS 56
NC1=Nc2cccc3cccc1c23	none
CCOC(=O)C1=C(C)NC(=O)NC1c1c(C)nn(-c2ccccc2)c1Cl (stereo unspecified)	Diaph inh CS 52
CC1CC(C)(C)NC(=S)N1CCC(=O)NCCc1ccc(Cl)cc1 (stereo unspecified)	none
CCSc1cc(C2C(C#N)=C(N)OC(C)=C2C(=O)OC)c(C)o1 (stereo unspecified)	PMI act satM6P 2
CCCCC(=O)NS(=O)(=O)c1ccc(NS(C)(=O)=O)cc1	none
c1ccc(-c2cc(N3CCCCCC3)n[nH]2)cc1	Diaph inh CS 59
O=C(O)CCNS(=O)(=O)c1ccc2ccccc2c1	none
COC(=O)c1cccc(Oc2cccc(Cl)n2)c1	none
CCS(=O)(=O)C1=NN2C(=N)/C(=C\c3ccc(SCc4ccco4)o3)C(=O)N=C2S1	Diaph inh CS 57
O=C(c1cc2c(=O)n3ccccc3nc2s1)N1CCc2ccccc2C1	Diaph inh CS 57
Cc1cccc(-n2c(SCC(=O)N3CCCC3)nc3n[nH]c(C)c3c2=N)c1	Diaph inh CS 68
COc1ccc(Nc2nc3[nH]c(=O)cc(O)c3s2)cc1	Diaph inh CS 69
COc1cccc(CNc2ccccc2O)c1OCc1ccccc1F	none
CSc1ncccc1C(=O)OCc1ccc([N+](=O)[O-])cc1	none
CC(=O)N(Cc1ccc(F)cc1)C1=C(NCCc2ccccc2)C(=O)c2ccccc2C1=O	G6PDH counter 50
COc1cc(-c2csc(CCn3nc(C)cc3C)n2)cc(OC)c1OC	none
O=C(NCCOc1ccccc1)C(=O)NCC1CCCO1 (stereo unspecified)	none
CCCCc1c(C)nc2ccc(Br)cc2c1SC(N)N	PMI act satM6P 2.2
Cc1ccc(NC2=C(N3CCCCC3)C(=O)c3ccccc3C2=O)cc1	G6PDH counter 56
Cc1cccc(CC(=O)N2CCC(N3CCC(C(=O)N4CCOCC4)CC3)CC2)c1	Diaph inh CS 55
Cn1cc2cc([N+](=O)[O-])ccc2n1	none
CN1C(=O)/C(=C\C=C2/CCCN2C)N(C)C1=S	Diaph inh CS 52
CCCN(CCC)C(=O)CSc1nc2n[nH]c(C)c2c(=N)n1-c1ccc(OC)cc1	none
CCCNC(=S)Nc1ccc2nc(-c3ccccn3)c(-c3ccccn3)nc2c1	Diaph inh CS 52
Cc1cc(C(F)(F)F)nc(SCCN2CCOCC2)c1C#N	PMI act satM6P 2.2
